Calls of active or inactive are those of the source. The calls are words filed in the database; no cut-off is given here.
Assays:
[1] = Hemolytic activity in human RBC assessed as hemolysis at 320 to 640 uM measured after 1 hr; format: ADME, cell-based, Erythrocyte; conditions: human red blood cells (erythrocytes), read-out: Activity
In short: (§1)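 Fresh human erythrocytes washed and resuspended in PBS to a final 4% (v/v). Incubated 1 h at 37 °C with 2-fold serial peptide dilutions from 0 to 640 μM. Supernatant absorbance at 540 nm; PBS taken as 0% and 1% Triton as 100% hemolysis. Standard deviation reported; one-way ANOVA applied.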

[2] = Stability of the compound assessed as Engyodontium album PMSF-pretreated proteinase K-mediated compound hydrolysis at 20 uM incubated for 10 mins at 70 degC by coomassie blue staining-based NuPAGE analysis; format: ADME; conditions: parengyodontium album, 1 h, in the assay text read “incubated for up to 1 hr at 37 degC” for “incubated for 10 mins at 70 degC”
In short: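 Reactions stopped with 5 mM PMSF; PMSF-preinhibited enzyme served as control. Samples heated 70 °C for 10 min and run on 12% Bis-Tris gels with Coomassie staining. Band density normalized to T0.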

Lipid bilayer [3] = assay: Binding affinity to POPC membrane at 25 uM by CD spectroscopic analysis; format: ADME
In short: (§2)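 CD spectra of 25 μM peptide in 10 mM Tris, 10 mM NaCl, pH 7.4, with 2 mg/mL E. coli total lipid extract or POPC liposomes, equilibrated overnight. Helicity judged at 222 nm. Average of at least three independent experiments.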

Pseudomonas aeruginosa [4] = assay: Antibacterial activity against Pseudomonas aeruginosa PAO1 measured after 20 hrs by microtiter dilution method; format: functional; conditions: PAO1, 20 h
In short: (§3)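 Mueller-Hinton broth microdilution; 2-fold serial dilutions of peptide from 0 to 50 μM incubated 20 h at 37 °C with 50 000 cfu/well from an overnight MHB culture. Bacterial growth read as background-subtracted OD600. MIC recorded as the peptide concentration at which growth is inhibited. P. aeruginosa isolates came from sputum of cystic fibrosis patients with infections persisting after inhaled tobramycin.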

Pseudomonas aeruginosa [5] = assay: Antibacterial activity against tobramycin-pretreated Pseudomonas aeruginosa isolate 287 measured after 20 hrs by microtiter dilution method; format: functional; in short: as §3
[6] = Hemolytic activity in human RBC assessed as hemolysis at 40 uM measured after 1 hr; format: ADME, cell-based, Erythrocyte; conditions: human red blood cells (erythrocytes), read-out: Activity; in short: as §1
Escherichia coli [7] = assay: Binding affinity to Escherichia coli lipid extract liposome membrane at 10 uM by tryptophan fluorescence quenching method; format: cell membranes
In short: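 Acrylamide quenching of Trp; peptide 10 μM with 0.8 mg/mL E. coli lipid liposomes. Excitation at 295 nm, emission 310–400 nm. Read-out is the Stern–Volmer slope, with larger slopes meaning more quenching. At least two independent experiments, error given as standard deviation.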

Pseudomonas aeruginosa [8] = assay: Antibacterial activity against tobramycin-pretreated Pseudomonas aeruginosa isolate 214 measured after 20 hrs by microtiter dilution method; format: functional; in short: as §3
Pseudomonas aeruginosa [9] = assay: Antibacterial activity against tobramycin-pretreated Pseudomonas aeruginosa isolate 330 after 20 hrs by microtiter dilution method; format: functional; in short: as §3
Pseudomonas aeruginosa [10] = assay: Antibacterial activity against tobramycin-pretreated Pseudomonas aeruginosa isolate 380 after 20 hrs by microtiter dilution method; format: functional; in short: as §3
Escherichia coli [11] = assay: Binding affinity to Escherichia coli lipid extract liposome membrane at 10 uM by tryptophan fluorescence method; format: cell membranes
In short: (§4)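 Peptide at 10 μM in 10 mM Tris, 10 mM NaCl, pH 7.4, with 0.8 mg/mL E. coli total lipid extract or POPC liposomes, equilibrated overnight before recording. Trp excited at 280 nm, emission scanned 300–400 nm. After background subtraction, the wavelength of maximal emission was taken.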

Escherichia coli [12] = assay: Binding affinity to Escherichia coli lipid extract liposome membrane at 25 uM by CD spectroscopic analysis; format: cell membranes; in short: as §2
Escherichia coli [13] = assay: Antibacterial activity against Escherichia coli K-12 measured after 20 hrs by microtiter dilution method; format: functional; conditions: K-12, 20 h; in short: as §3
Escherichia coli [14] = assay: Induction of terbium(3)-loaded Escherichia coli lipid extract liposome membrane disruption at 10 uM measured after 20 mins by fluorescence assay relative to control; format: cell membranes
Lipid bilayer [15] = assay: Binding affinity to terbium(3)-loaded POPC membrane at 10 uM measured for 10 mins by fluorescence assay relative to control; format: ADME
In short: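 Tb3+-loaded liposomes, E. coli lipid or POPC, size-exclusion exchanged and diluted to 2.5% (v/v) in dipicolinic acid buffer, stirring. Peptide added at 10 μM. Tb3+ excited at 314 nm, emission at 544 nm recorded for 10 min. Liposome-only signal subtracted, normalized to a 0.1% Triton-lysed control as 100% disruption.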

Lipid bilayer [16] = assay: Binding affinity to POPC membrane at 10 uM by tryptophan fluorescence method; format: ADME; in short: as §4
Lipid bilayer [17] = assay: Binding affinity to 11,12-BrPC-loaded POPC membrane at 10 uM by tryptophan fluorescence method; format: ADME

Substance | Stability [2] | Activity (Lipid bilayer [3]) | MIC (Pseudomonas aeruginosa [4]) [µM] | MIC (Pseudomonas aeruginosa [5]) [µM] | Activity (Escherichia coli [7]) | MIC (Pseudomonas aeruginosa [8]) [µM] | MIC (Pseudomonas aeruginosa [9]) [µM] | MIC (Pseudomonas aeruginosa [10]) [µM] | Activity (Escherichia coli [11]) | Activity (Escherichia coli [12]) | MIC (Escherichia coli [13]) [µM] | Activity (Escherichia coli [14]) [%] | Activity (Lipid bilayer [15]) [%] | Activity (Lipid bilayer [16]) | Activity (Lipid bilayer [17]) | hemolysis at 1 h, up to 640 µM [1] [%] | hemolysis at 1 h, 40 µM [6] [%]
H-KAAKKFAKAWAKAFKAA-NH2 | Unstable | Not Active | 50 | > 50 | Active | > 50 | > 50 | > 50 | Active | Active | 12.5 | 8 | – | – | – | < 1 | 0
H-KKAKAFAKAWAKAFKAA-NH2 | Unstable | Not Active | 25 | 50 | – | 50 | > 50 | > 50 | Active | Active | 12.5 | 80 | – | – | – | < 1 | 0
H-KKKAAFAKAWAKAFKAA-NH2 | Unstable | Not Active | 50 | > 50 | – | 50 | > 50 | > 50 | Active | Active | 25 | 80 | – | – | – | < 1 | 0
H-KKKKKAAFAKAWAAFAA-NH2 | Stable | Not Active | 25 | 50 | – | 25 | 50 | 50 | Active | Active | 6.3 | – | – | – | – | < 1 | 0
H-KKKKKKAAFAAWAAFAA-NH2 | Stable | Not Active | 12.5 | 3.1 | Active | 3.1 | 25 | 12.5 | Active | Active | 1.6 | 35 | – | – | – | < 1 | 0
H-KKKKKKALFALWLAFLA-NH2 | – | Active | > 50 | 25 | Active | 50 | > 50 | > 50 | – | Active | 12.5 | 80 | 4 to 8 | Active | Not Active | – | 33

More lines, main results first:

Stability [2] | Activity (Lipid bilayer [3]) | MIC (Pseudomonas aeruginosa [4]) [µM] | MIC (Pseudomonas aeruginosa [5]) [µM] | Activity (Escherichia coli [7]) | MIC (Pseudomonas aeruginosa [8]) [µM] | MIC (Pseudomonas aeruginosa [9]) [µM] | MIC (Pseudomonas aeruginosa [10]) [µM] | Activity (Escherichia coli [11]) | Activity (Escherichia coli [12]) | MIC (Escherichia coli [13]) [µM] | Activity (Escherichia coli [14]) [%] | Activity (Lipid bilayer [15]) [%] | Activity (Lipid bilayer [16]) | Activity (Lipid bilayer [17]) | Substance | hemolysis at 1 h, up to 640 µM [1] [%] | hemolysis at 1 h, 40 µM [6] [%]
– | Active | 3.1 | 3.1 | inactive | 3.1 | 6.3 | 6.3 | – | Active | 1.6 | 40 | 25 to 70 | Active | Active | H-KALKKFLKAWAKLFKAL-NH2 | < 1 | 81
– | Active | 3.1 | 3.1 | – | 3.1 | 6.3 | 3.1 | – | Active | 3.1 | 40 | 25 to 70 | Active | – | H-KKKAAFLKLWAKLFKAL-NH2 | – | 100
Unstable | Not Active | 50 | > 50 | – | 50 | > 50 | 50 | Active | Active | 12.5 | – | – | – | – | H-KKKKAAFAKAWAKAFAA-NH2 | < 1 | 0
– | Active | > 50 | > 50 | – | > 50 | > 50 | > 50 | – | Active | 12.5 | 40 | 25 to 70 | Active | – | H-KKKKAAFLKLWLKLFAA-NH2 | – | 8
– | Active | 12.5 | 6.3 | – | 6.3 | 12.5 | > 50 | – | Active | 3.1 | 40 | 25 to 70 | Active | – | H-KKKKKALFLKLWAAFLA-NH2 | – | 49
– | Active | 3.1 | 3.1 | – | 3.1 | 6.3 | 1.5 | – | Active | 1.6 | 40 | 25 to 70 | Active | – | H-KKLKAFLKAWAKLFKAL-NH2 | < 1 | 89

— ChEMBL document CHEMBL4364261, “Positive Charge Patterning and Hydrophobicity of Membrane-Active Antimicrobial Peptides as Determinants of Activity, Toxicity, and Pharmacokinetic Stability” (J Med Chem, 2019)
